# Shown are actives, neighbours in structure and some others; about 1.8% of the full set was active somewhere.
# NTR1 agonist: agonists of human neurotensin receptor NTR1; 330,000 tested, 0.17% active; activation, % at 20 µM; NTR1-U2OS beta-arrestin-GFP spot imaging, agonist mode;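 active means activation at or above 40% of the spot to cytoplasm intensity ratio, with at least 20 cells analyzed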;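 further: 0% = DMSO without peptide and 100% = 100 nM NTR1 peptide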
# AI-2 QS modul: modulators of Vibrio harveyi AI-2 quorum sensing system | 300,000 tested, 0.4% active | activity change, % at 7.5 µM | Vibrio harveyi JMH597 AI-2 luminescence/OD600 ratio, 9 h; active compounds read low; strain lacks LuxN and CqsS sensors; 0 = neutral-control median; in the data active means activity change below about -75%, passing the limit was not always enough;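 further: luminescence divided by OD600 gain over 9 h not by final OD600 alone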
# MC4R antag cAMP: antagonists of human melanocortin 4 receptor (MC4R). MC4R-expressing cells, MTII-stimulated cAMP, LANCE TR-FRET. inhibition, % at 6.5 µM. 360,000 tested, 0.48% active;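 active means inhibition above its plate's cutoff, the mean of tested wells on that plate plus 3 SD, cut at about 29% in these data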;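 further: 0% = Melanotan II alone and 100% = Melanotan II plus saturating MCL0020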
# Target sequence (P32245 whole entry, looked up): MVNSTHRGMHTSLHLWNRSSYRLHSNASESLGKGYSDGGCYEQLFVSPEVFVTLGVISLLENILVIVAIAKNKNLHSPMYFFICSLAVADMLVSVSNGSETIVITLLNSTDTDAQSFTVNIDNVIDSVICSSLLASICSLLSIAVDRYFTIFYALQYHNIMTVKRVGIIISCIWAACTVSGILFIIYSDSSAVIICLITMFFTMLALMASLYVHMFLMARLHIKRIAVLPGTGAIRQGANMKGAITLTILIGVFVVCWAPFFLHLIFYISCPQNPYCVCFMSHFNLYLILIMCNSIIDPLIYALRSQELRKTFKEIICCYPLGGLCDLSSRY
#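 Assay system: U2OS cells stably expressing human melanocortin 4 receptor (MC4R) / Dosing: 6.5 µM / Timing: compound 30 min, challenge 1 h, detection 1 h / Measured by: Eu-cAMP/anti-cAMP TR-FRET, emission 671 nm / Replicates: singlicate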
# MC4R ag barr: activates human MC4R beta-arrestin recruitment; P32245; U2OS MC4R beta-arrestin complementation, luminescence; percent of melanotan II response, DMSO zero; activation, % at 8.9 µM; 360,000 tested, 0.98% active; AID 540308;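 active means activation above a per-plate cutoff, the mean activation of sample wells on that plate plus 3 SD, cut at about 8% in these data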
# cAMP nonselect: counter-screen for MC4R antagonists: nonselective cAMP signaling inhibitors; parental U2OS, forskolin cAMP, LANCE TR-FRET; inhibition, % at 6.5 µM; shares compounds with MC4R antag cAMP; 1,600 tested, 26% active;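 active means mean inhibition over triplicates above the low-control well mean plus 3 SD, set per campaign, cut at about 13% in these data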;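 further: signal is single emission at 671 nm which falls as cellular cAMP rises; 0% = forskolin-stimulated wells and 100% = buffer without forskolin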
# MC4R antag conf: human MC4R cAMP antagonism confirmation. MC4R-expressing cells, MTII-stimulated cAMP, TR-FRET. inhibition, % at 6.5 µM. shares compounds with MC4R antag cAMP. AID 602195. 1,600 tested, 27% active; in the data active means inhibition above about 29%;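 further: 0% = agonist stimulated wells alone and 100% = agonist stimulated wells plus saturating reference antagonist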
# * marks the source's active call; other numbers are inactive results; ? = inconclusive; · = no result given; + = active, no number.
SMILES,NTR1 agonist,AI-2 QS modul,MC4R antag cAMP,MC4R ag barr,cAMP nonselect,MC4R antag conf
Cc1ccnc(NC(=O)c2cnc(Cl)c(Cl)c2)c1,-2,6,32*,-1,18*,22
CC(C)OCc1ccc(C(=O)N2CCN(CC(=O)N3CCCC3)CC2)cc1,0,·,15,1,·,·
O=C(COC(=O)[C@H](Cc1ccccc1)NC(=O)c1ccco1)NC(c1ccccc1)c1ccccc1,2,-1,32*,0,20*,36*
Cc1cc(NC(=O)COc2ccc3c(C)c(C)c(=O)oc3c2)no1,·,·,5,0,·,·
Cc1nnc2n(-c3ccccc3)c(=O)c3c4c(sc3n12)CCCC4,-1,50,29*,-1,0,16
CCN(C(=O)COC(=O)CSc1ccc(C(N)=O)cc1[N+](=O)[O-])C1CCCCC1,0,-7,33*,-1,7,30*
COc1ccc(CC(=O)Nc2cc3oc4ccccc4c3cc2OC)cc1,2,33,29*,-1,0,0
CSc1nnc(N2C(=O)C(O)=C(C(=O)c3ccc(C)o3)C2c2ccc(C)cc2)s1 (stereo not given),1,13,+,-3,52*,88*
NC(=O)COC(=O)[C@H](Cc1c[nH]c2ccccc12)NC(=O)c1ccc(F)cc1,-1,·,32*,-2,14*,23
CCN(C(=O)COC(=O)/C=C/c1cnc2ccccc2n1)C1CCS(=O)(=O)C1 (stereo not given),0,3,29*,1,-5,-2
COC(=O)c1sc(N2C(=O)C(O)=C(C(=O)c3ccc(C)o3)C2c2ccc(F)cc2)nc1C (stereo not given),0,43,33*,1,17*,22
CCN(C(=O)CSc1nnnn1-c1ccc(Cl)cc1)C1CCS(=O)(=O)C1 (stereo not given),-1,·,1,-1,·,·
CCOC(=O)c1cnc2ccc(C)cc2c1Nc1ccc(N2CCOCC2)cc1,10,19,30*,0,3,38*
CCOc1ccc(C(=O)CCC(=O)NCC(=O)Nc2ccc(F)c(F)c2F)cc1,·,·,6,2,·,·
Cc1ccc(S(=O)(=O)N2CCN(C(=O)COC(=O)c3ccccc3OC(F)F)CC2)c(C)c1,·,·,8,0,·,·
NC(=S)N/N=C/c1ccc(-c2ccccc2)o1,6,?,1,-4,·,·
O=S(=O)(NC1=NCCC1)c1ccc(F)cc1F,1,9,29*,-3,5,13
COc1ccc(N2CCN(C(=O)c3ccc(COc4ccc5c(C)cc(=O)oc5c4)cc3)CC2)cc1,-1,20,31*,-3,-5,-5
COC(=O)COc1ccc2cc(-c3ccccc3)c(=O)oc2c1,2,14,40*,-1,24*,56*
O=C(NC1CCCCC1)c1cccc(OCc2ccccc2)c1,0,10,4,2,·,·
Cc1cc(NC(=O)CSc2nc3ccccc3cc2C#N)no1,0,3,51*,0,7,0
CN(CC(=O)Nc1cccc(F)c1)C(=O)c1ccc(C2SCCS2)cc1,3,26,9,-2,·,·
Cc1ccc(C(O)c2ncc(-c3cccc(C(F)(F)F)c3)[nH]2)cc1 (stereo not given),·,·,-1,0,·,·
CCCc1c(C(=O)NNc2ccc(C)cc2)cnn1-c1ccccc1,1,22,-1,-2,·,·
COc1ccc(OC)c(C2C(C(=O)Nc3nc4ccccc4s3)=C(C)NC3=C2C(=O)CCC3)c1 (stereo not given),0,31,33*,-3,7,43*
SMILES,NTR1 agonist,AI-2 QS modul,MC4R antag cAMP,MC4R ag barr,cAMP nonselect,MC4R antag conf
CCOC(=O)N1CCN(C(=O)COC(=O)CSc2ccc([N+](=O)[O-])cc2)CC1,0,17,9,-4,·,·
O=C(Nc1cc(C(F)(F)F)ccc1N1CCOCC1)c1c(F)c(F)c(F)c(F)c1F,-2,17,30*,-1,16*,46*
COc1ccc(CN2CCC[C@]3(N[C@H](c4ccccc4)[C@@H]4C(=O)N(Cc5ccccc5)C(=O)[C@@H]43)C2=O)cc1,·,·,29*,1,-3,-3
COc1cccc(OCc2cc(C(=O)N(C)CCOc3ccc(C)cc3)no2)c1,0,-41,-1,0,·,·
O=C(CNS(=O)(=O)c1ccc2ccccc2c1)OCc1nnc(-c2ccccc2)o1,2,5,35*,2,17*,35*
CC(C)Oc1ccc(C(=O)O)cc1,-2,16,0,-2,·,·
COc1ccc(-c2cc(NC(C)=O)c3ncc(-c4ccc(OC)c(OC)c4)n3c2)c(OC)c1,·,·,-14,6,·,·
Cc1ccc2nc(NC(=O)C3CCCN(S(=O)(=O)c4cccc5nonc45)C3)sc2c1 (stereo not given),-2,20,·,·,·,·
CCOc1cccc(C2/C(=C(/O)c3ccc4c(c3)CC(C)O4)C(=O)C(=O)N2CCN2CCOCC2)c1 (stereo not given),1,28,38*,-1,0,-12
O=C(CNC(=O)c1ccc(Cl)cc1Cl)OCn1nnc2ccccc2c1=O,0,8,32*,-2,17*,21
O=C(Cn1cc(C(F)(F)F)ccc1=O)NC(c1ccccc1)c1ccccc1,1,4,36*,-1,4,9
CC(=O)Nc1ccc(S(=O)(=O)N[C@@H](C)C(=O)OCC(=O)c2ccc(Br)s2)cc1,·,·,34*,-2,33*,55*
N#C/C(=C\c1ccc(N2CCOCC2)o1)C(=O)Nc1ccc(O)cc1,-3,10,-35,-2,·,·
O=C(/C=C/c1ccco1)Nc1ccc2c(c1)OCO2,-1,-14,-7,-3,·,·
CNc1nc(N/N=C/c2cc([N+](=O)[O-])ccc2F)nc(Nc2ccccc2)n1,·,·,47*,-1,19*,62*
O=C(CSc1nnnn1-c1cccc(F)c1)NC1CC1,1,·,-5,1,·,·
O=C(COC(=O)c1cnc(Cl)c(Cl)c1)NC1CCCC1,·,·,29*,-1,22*,33*
COC(=O)CSc1nc2ccccn2c(=O)c1C=O,3,13,31*,0,0,-10

# Screening data from PubChem BioAssay.
